Assay results pooled from the literature.
Lines come from different studies, so protocols differ.

C=CC(=O)Nc1cc(Nc2nccc(-c3cn(C)c4ccccc34)n2)c(OC)cc1N(C)CCN(C)C
IC50 (PANC-1; cell growth or viability, MTS; 72 h): 7140 nM

N#Cc1c(-c2ccc(Cl)cc2Cl)c(C(N)=S)c(N)n(N)c1=O
inhibition zone (Saccharomyces cerevisiae; microbial growth, well diffusion; ATCC9763; 500 µg/mL): 11 mm

Nc1ccc(/C=C/C(=O)N2CCc3c(oc4c(-c5ccc(F)cc5)cc(-c5ccc(C(=O)N6CCOCC6)nn5)cc34)C2)cn1
IC50 (PANC-1; cell growth or viability, CCK-8; 72 h): > 20000 nM

O=C(NO)c1ccc(CNc2nc3cccc(-c4ccc5c(c4)OCO5)n3n2)cc1
GI50 (SF-268; cell growth or viability, SRB): 470 nM

N#Cc1c(-c2ccc(OCc3ccccc3)cc2)c(C(N)=S)c(N)n(N)c1=O
inhibition zone (Saccharomyces cerevisiae; microbial growth, well diffusion; ATCC9763; 500 µg/mL): 17 mm

O=C(NC(=S)Nc1ccccc1O)c1cccs1
IC50 (Leishmania tropica; parasite growth, resazurin; promastigote): 290 nM

Nc1ccc(/C=C/C(=O)N2CCc3c(oc4c(-c5ccc(F)cc5)cc(-c5ccc(C(=O)N6CCC(F)(F)CC6)nn5)cc34)C2)cn1
IC50 (PANC-1; cell growth or viability, CCK-8; 72 h): > 20000 nM

O=C(NC(=S)Nc1ccccc1O)c1ccco1
IC50 (Leishmania tropica; parasite growth, resazurin; promastigote): 4190 nM

C=CC(=O)NC1CCN(c2ncc3ncnc(Nc4ccc(Oc5ccc6c(c5)ncn6C)c(C)c4)c3n2)CC1
EC50 (NUGC-4; cell growth or viability): 14.4 nM

N#Cc1c(-c2ccc(OCc3ccccc3)cc2)c(C(N)=O)c(N)n(N)c1=O
inhibition zone (Saccharomyces cerevisiae; microbial growth, well diffusion; ATCC9763; 500 µg/mL): 16 mm

COc1ccc(Cc2[nH]/c(=N/C(=O)C34CC5CC(CC(C5)C3)C4)n(C)c2-c2ccc(OC(=O)c3ccccc3)c(OC)c2)cc1
IC50 (Hepatitis B virus; viral replication, inhibitor; HePAD38): 9820 nM

O=C(NC(=S)Nc1ccccn1)c1ccco1
IC50 (Leishmania tropica; parasite growth, resazurin; promastigote): 940 nM
